# Lung fibro prol = blocks proliferation of human lung fibroblasts. LL 47 human lung fibroblast viability, ATP luminescence; stronger effect = lower value. viability, % at 10 µM. 85,000 tested, 1.1% active. AID 719;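 active = viability at or below 50% in the single dose screen; inactive = viability above 50%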;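 note: compound exposure lasted 72 h before the ATP readout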
#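 Signal: luminescent ATP detection, CellTiter-Glo; assay system: LL 47 human lung fibroblasts; input: 1,150 cells/well; incubation: overnight cell rest, 72 h compound treatment at 37 °C; measure: % viability versus median cells-only luminescence; medium: IMEM growth medium with 15% fetal bovine serum; dosing: compound addition at 0.1% DMSO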
# HUVEC prolif 384 = blocks proliferation of human endothelial cells; HUVEC proliferation, CellTiter-Glo luminescence, 72 h; stronger effect = lower value; viability, % at 10 µM (by protocol); 86,000 tested, 1.1% active; AID 648;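 active = viability at or below 30%; inactive = viability above 30%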
# H69AR growth 86K = growth inhibitors of human H69AR lung tumor cells; H69AR lung tumor viability, ATP luminescence, 72 h; stronger effect = lower value; viability, % at 10 µM; 85,000 tested, 6% active;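 active = viability at or below 40%; inactive = viability above 40%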;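 note: multidrug resistant small cell line overexpressing MRP-1 efflux transporter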
# PTEN del growth = PTEN-deleted cell growth suppression | viability, % at 10 µM | HCT116 PTEN-null viability, CellTiter-Glo, 60 h; stronger effect = lower value | 140,000 tested, 1.2% active;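 active = viability at or below a set limit, 4 SD under the median of all tested compounds, cut at about 3.7% in these data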;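 note: PTEN knockout HCT116 line with beta catenin targeted HCT116 as companion control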
# bCat KO growth = beta-catenin-lacking colon tumor cell growth suppression; HCT116 beta-catenin knockout viability, CellTiter-Glo, 60 h; stronger effect = lower value; viability, % at 10 µM; 140,000 tested, 1.5% active; AID 818;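 active = viability at or under a set limit, the compound median less 4 SD, cut at about 6% in these data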
# Numbers stand for hits; 0 = inactive; - = no result given. Shown is part of a subset that was picked to be rich in hits.
SMILES,Lung fibro prol,HUVEC prolif 384,H69AR growth 86K,PTEN del growth,bCat KO growth
Cc1cc(C)n(-c2nc3c(c(=O)[nH]c(=O)n3C)n2Cc2ccccc2)n1,0,0,0,0,0
O=C(c1ccco1)N1CCN(c2ccccc2F)CC1,0,0,0,0,0
COC(=O)C1=CN(CC2CCCO2)C=C(C(=O)OC)C1c1ccccc1C(F)(F)F (configuration not stated),0,0,37,0,0
CCOC(=O)NC(=O)c1cn(CCN(C)C)c(=O)[nH]c1=O,-,-,-,0,0
CC(NC(=O)c1ccccc1NC(=O)c1ccccc1)C(=O)N1CCOCC1 (configuration not stated),-,-,-,0,0
CCN(CC)c1nc(-c2cccc(OC)c2O)nc2ccccc12,0,0,0,0,0
CCOc1cc(CNC(C)(C)CO)cc(Br)c1OCc1ccc(Cl)cc1Cl,-,-,-,0.8,0.8
Cc1cc2cc(C)c3nnc(SCC(=O)Nc4ccc(S(=O)(=O)N5CCCCC5)cc4)n3c2cc1C,-,-,-,0,0
N#Cc1ccc(/C=C/C(=O)c2ccco2)cc1,-,-,-,1.6,2.3
CCOc1ccc(Br)cc1C1NC(=O)c2c(sc3c2CCN(C)C3)N1 (configuration not stated),0,0,39,-,-
COc1cccc(CNCCO)c1OCc1ccccc1Cl,-,-,-,0,0
CC(C)(C)NC(=O)Cn1nnc(-c2ccccc2NC(=O)c2ccco2)n1,0,0,0,0,0
CCOC(=O)N1CCN(C(=O)/C(=C/c2ccc(Br)cc2)NC(=O)c2ccc(OC)cc2)CC1,-,-,-,0,0
COCCn1c(SCC(=O)Nc2ccc(S(=O)(=O)N(C)C)cc2)nc2ccccc21,0,0,35,0,0
C/C(=N\NC(=O)c1ccccc1-n1cccc1)C1CC1,-,-,-,0,0
N#Cc1c(NC(=O)CSc2ncccn2)oc(-c2ccccc2)c1-c1ccccc1,0,0,0,-,-
O=[N+]([O-])c1c(NCCCO)cc(Sc2nc3ccccc3s2)c2nonc12,-,-,-,3.6,2.3
COc1ccc(C(c2c[nH]c3ccccc23)c2c[nH]c3ccccc23)cc1O,0,0,7.2,0,0
COC(=O)c1nnn(-c2nonc2N)c1CN1CCc2ccccc21,0,0,28,0,0
Cc1ccc(C(=O)NNC2=Nc3cccc4cccc2c34)cc1,-,-,-,0,0
CC(C)c1cc(C(=O)Nc2sc3c(c2C#N)CCC3)no1,0,0,26,0,0
COc1ccc(C(=O)/C=C/c2ccc(OC)c(Cn3nnc4ccccc43)c2)cc1,-,-,-,0,6.0
O=C(Nc1ccc2nn(-c3ccccc3)nc2c1)c1ccco1,0,0,0,0,0
COc1ccccc1N1CCN(C(=O)c2ccc(Cl)c(S(=O)(=O)NCc3ccco3)c2)CC1,0,0,23,0,0
COc1ccc(N2C(=O)NC3CC2(C)Oc2ccccc23)cc1OC (configuration not stated),0,0,26,0,0
SMILES,Lung fibro prol,HUVEC prolif 384,H69AR growth 86K,PTEN del growth,bCat KO growth
COc1ccc(C(=O)C(CN2CCOCC2)c2ccccc2)cc1F (configuration not stated),15,0,1.9,1.3,1.6
COc1cc(OC)cc(C(=O)NC2CCN(CC(=O)Nc3cccc4ccccc34)CC2)c1,0,0,39,0,0
Cc1cc(C(=O)Nc2sc3c(c2C#N)CCC(C(C)(C)C)C3)no1 (configuration not stated),0,0,23,0,0
COc1ccc([N+](=O)[O-])cc1NC(=O)c1ccc(N(Cc2ccccc2Cl)S(C)(=O)=O)cc1,-,-,-,0,0
Cc1cc(C)c(C)c(C(=O)CSc2nnc(-c3ccc4[nH]c(C)c(C)c4c3)o2)c1C,44,0,8.7,0,0
CC[C@H](C)C(=O)O[C@H]1C[C@@H](C)C=C2C=C[C@H](C)[C@H](CC[C@@H]3C[C@@H](O)CC(=O)O3)[C@H]21,46,17,0,0,0
COc1ccc(C(C)=O)cc1CSc1nc2ccccc2o1,0,0,0,1.0,1.1
CC(=O)Oc1ccc2ccccc2c1C(NC(=O)Cc1ccccc1)c1ccccc1Cl (configuration not stated),-,-,-,1.4,3.9
CCc1ccccc1N1CSC2=C(C#N)C(c3ccccc3F)CC(=O)N2C1 (configuration not stated),0,0,29,0,0
CCOC(=O)NC1(NCc2ccccc2)Oc2ccccc2O1,0,0,19.4,0,0
CN(C)c1ccc([C@@H]2[C@@H]([N+](=O)[O-])[C@H]3C=Cc4ccccc4N3[C@H]2C(=O)c2ccc(Cl)cc2)cc1,-,-,-,0,0
COCc1cc(CN2CCCC2)c(O)c2ncccc12,3.3,0,23,0,0
CCOC(=O)N1CCC(Nc2nc3ccccc3n3nnnc23)CC1,0,0,0,0,0

# High-throughput results: PubChem BioAssay, SRMLSC
